Results: PMC8263925 (The Journal of General Physiology, 2021)
Positions count from the first letter of the chain named.

Legend:
Hv1 WT [1] = biological target: T1, Hv1 WT (Homo sapiens, UniProt Q96D96); test: Kinetic simulation of HIF-mediated inhibition, four-state model S; conditions: room temperature, closed VSD
T1 sequence (Q96D96 1-273): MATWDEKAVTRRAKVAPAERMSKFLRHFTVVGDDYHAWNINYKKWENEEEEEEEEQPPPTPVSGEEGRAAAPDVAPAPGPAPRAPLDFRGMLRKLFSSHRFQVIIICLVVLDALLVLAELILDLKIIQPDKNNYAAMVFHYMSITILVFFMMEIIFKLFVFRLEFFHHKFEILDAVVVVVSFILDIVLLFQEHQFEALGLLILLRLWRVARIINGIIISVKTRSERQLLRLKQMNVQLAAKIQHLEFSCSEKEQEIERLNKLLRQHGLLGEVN

Hv1 R208K = biological target: T2, Hv1 R208K (Homo sapiens, UniProt Q96D96, R208K); test: Inside-out patch time course of inhibition, mutant channel; assay type: cell-based; conditions: 50 µM; fast component not resolved from slow component
T2 sequence (Q96D96 1-273 R208K): T1 sequence (Q96D96 1-273) with R208K
Method in brief: (§1)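 Xenopus oocytes injected with mutant-channel mRNA 1–3 d earlier, kept at 18°C in ND96. Inside-out patches at 22 ± 1°C in symmetric Mes/TEA solutions, pH 6.0. Held at −40 mV and pulsed to +120 mV at relative depolarization time 0.2 (3 s/15 s). 50 µM perfused into bath. End-pulse current leak- and rundown-corrected. Decay fitted double-exponentially (τfast, τslow, cfast, cslow); washout recovery single-exponentially (τoff).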

Hv1 D185A = biological target: T3, Hv1 D185A (Homo sapiens, UniProt Q96D96, D185A); test: as above; assay type: cell-based; conditions: 50 µM
T3 sequence (Q96D96 1-273 D185A): T1 sequence (Q96D96 1-273) with D185A
Method in brief: as §1

Hv1 W207Y = biological target: T4, Hv1 W207Y (Homo sapiens, UniProt Q96D96, W207Y); test: as above; assay type: cell-based; conditions: 50 µM
T4 sequence (Q96D96 1-273 W207Y): T1 sequence (Q96D96 1-273) with W207Y
Method in brief: as §1

Hv1 E171Q = biological target: T5, Hv1 E171Q (Homo sapiens, UniProt Q96D96, E171Q); test: as above; assay type: cell-based; conditions: 50 µM
T5 sequence (Q96D96 1-273 E171Q): T1 sequence (Q96D96 1-273) with E171Q
Method in brief: as §1

Hv1 D174E = biological target: T6, Hv1 D174E (Homo sapiens, UniProt Q96D96, D174E); test: as above; assay type: cell-based
T6 sequence (Q96D96 1-273 D174E): T1 sequence (Q96D96 1-273) with D174E
Method in brief: as §1

Hv1 WT [2] = biological target: T1, Hv1 WT; test: G-V; assay type: cell-based
Method in brief: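 Oocytes expressing WT channel (mRNA injected 1–3 d before). Inside-out patches at 22 ± 1°C; bath and pipette 100 mM Mes, 30 mM TEA methanesulfonate, 5 mM TEA chloride, 5 mM EGTA, pH 6.0. Steps to −20 to +130 mV, tails at −40 mV, with or without 50 µM in bath. G = (Itest − Itail)/(Vtest − Vtail), rundown-corrected via reference step. Boltzmann fit gave V1/2 and slope. ≥5 patches, SEM.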

Hv1 D112E = biological target: T7, Hv1 D112E (Homo sapiens, UniProt Q96D96, D112E); test: Inside-out patch time course of inhibition, mutant channel; assay type: cell-based; conditions: 50 µM, RDT 0.1
T7 sequence (Q96D96 1-273 D112E): T1 sequence (Q96D96 1-273) with D112E
Method in brief: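 Mutant channel expressed in oocytes. Inside-out patches, pH 6.0 both sides, 22 ± 1°C. Holding −40 mV, depolarizations to +120 mV at relative depolarization time 0.1 (2 s/20 s) to follow slow kinetics, with matched WT comparison. 50 µM perfused into bath. Isochronal end-pulse current, leak- and rundown-corrected. Decay fitted with a double-exponential function for fast and slow components.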

Cc1[nH]c(N)nc1CCC(=O)c1cc(F)cc(F)c1 [HIF, 3-(2-amino-5-methyl-1H-imidazol-4-yl)-1-(3,5-difluorophenyl)propan-1-one]
energy barriers to cross in and out of site 2 (Hv1 WT [1]): ~20 kcal/mol
extent of inhibition compared with WT (Hv1 R208K): slightly increased
effect of mutation on extent or time course of inhibition (Hv1 D185A): did not appreciably affect
reduction of the extent of inhibition vs WT (Hv1 W207Y): 38%
τslow (Hv1 W207Y): > 200 s
reduction of the extent of inhibition vs WT (Hv1 E171Q): 46%
τslow (Hv1 E171Q; too slow to be accurately quantified): > 200 s
reduction of the extent of inhibition vs WT (Hv1 D174E; 50 µM): 35%
τslow (Hv1 D174E; 50 µM, too slow to be accurately quantified): > 200 s
τoff, recovery from inhibition (Hv1 D174E; after 50 µM, RDT = 0.2): 37 ± 6 s
shift to more positive potentials in the V1/2 of activation (Hv1 WT [2]; 50 μM, pHi = pHo = 6.0): ~15 mV
slope of G-V curve in the presence of inhibitor (Hv1 WT [2]; 50 µM, pHi = pHo = 6.0 (11 ± 1 without HIF)): 13 ± 1 mV
V1/2 of G-V curve in the presence of inhibitor (Hv1 WT [2]; 50 µM, pHi = pHo = 6.0 (53 ± 3 mV without HIF)): 68 ± 2 mV
fast component of the inhibition process (Hv1 D112E): eliminated
slow component of the inhibition process (Hv1 D112E): unaffected
